# Test results as given in ChEMBL document CHEMBL1157327, “Antimicrobial dialkylresorcinols from Pseudomonas sp. Ki19” (2006).
# What was measured:
# Type in all cases: functional
# [1] = test system: Candida albicans; assay: Antifungal activity against Candida albicans assessed as total inhibition of cell growth/spore germination after 24 hrs
# Method in brief: (§1)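 Microtiter-plate cell growth inhibition, compounds tested up to 100 µg/mL, incubated at 37 °C for 24 h. Total inhibition was taken as full inhibition of growth. Tests run in triplicate and repeated once.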
# [2] = test system: Staphylococcus aureus; assay: Antibacterial activity against Staphylococcus aureus assessed as total inhibition of cell growth/spore germination after 24 hrs; method in brief: as §1
# [3] = test system: Candida albicans; assay: Antifungal activity against Candida albicans assessed as detectable inhibition of growth after 24 hrs; method in brief: as §1
# [4] = test system: Fusarium culmorum; assay: Antifungal activity against Fusarium culmorum assessed as total inhibition of cell growth/spore germination after 72 hrs
# Method in brief: (§2)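 Spore germination/growth inhibition was read in microtiter plates with compounds up to 100 µg/mL. Plates were incubated in darkness at 27-28 °C: D. sorokiniana 48 h, F. culmorum 72 h, A. fumigatus 96 h. Visual scores ran from 3 (full inhibition, like sterile medium) through 1 (detectable) to 0 (like untreated spore suspension). Triplicates, repeated once.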
# [5] = test system: Fusarium culmorum; assay: Antifungal activity against Fusarium culmorum assessed as detectable inhibition of growth after 72 hrs; method in brief: as §2
# [6] = test system: Drechslera; assay: Antifungal activity against Drechslera sorokiniana assessed as total inhibition of cell growth/spore germination after 48 hrs; method in brief: as §2
# [7] = test system: Aspergillus fumigatus; assay: Antifungal activity against Aspergillus fumigatus assessed as total inhibition of cell growth/spore germination after 96 hrs; method in brief: as §2
# [8] = test system: Aspergillus fumigatus; assay: Antifungal activity against Aspergillus fumigatus assessed as detectable inhibition of growth after 96 hrs; method in brief: as §2
# [9] = test system: Staphylococcus aureus; assay: Antibacterial activity against Staphylococcus aureus assessed as detectable inhibition of growth after 24 hrs; method in brief: as §1
# [10] = test system: Drechslera; assay: Antifungal activity against Drechslera sorokiniana assessed as detectable inhibition of growth after 48 hrs; method in brief: as §2
# [11] = test system: Pseudomonas savastanoi pv. savastanoi; assay: Antibacterial activity against Pseudomonas savastanoi pv. savastanoi CCM 3580 assessed as detectable inhibition of growth after 24 hrs; conditions: CCM 3580, 24 h
# Method in brief: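 Microtiter-plate bioassay of cell growth inhibition; compounds tested up to 100 µg/mL; plates incubated in darkness at 27-28 °C for 24 h; growth scored visually on a 0-3 scale (3 full inhibition like sterile-medium control, 1 detectable inhibition, 0 like untreated cell suspension); value is lowest concentration giving detectable inhibition; triplicate, repeated once.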
SMILES,MIC [1] [µg/mL],MIC [2] [µg/mL],MIC [3] [µg/mL],MIC [4] [µg/mL],MIC [5] [µg/mL],MIC [6] [µg/mL],MIC [7] [µg/mL],MIC [8] [µg/mL],MIC [9] [µg/mL],MIC [10] [µg/mL],MIC [11] [µg/mL]
CCCCCCc1c(O)cc(C)cc1O,,2,50,50,10,50,50,10,1,,
CCCCc1c(O)cc(CCC)cc1O,,5,50,50,,,,50,,50,
C[C@@H]1[C@H](O)[C@@H](C)/C=C/C=C/C=C/C=C/C=C/C=C/C=C/[C@H](O[C@@H]2O[C@H](C)[C@@H](O)[C@H](N)[C@@H]2O)C[C@@H]2O[C@](O)(C[C@@H](O)C[C@@H](O)[C@H](O)CC[C@@H](O)C[C@@H](O)CC(=O)O[C@H]1C)C[C@H](O)[C@H]2C(=O)O [AMPHOTERICIN B],40,,,40,,4,40,,,,
C=CCOC(Cn1ccnc1)c1ccc(Cl)cc1Cl (stereo not drawn) [ENILCONAZOLE],,,,5,,0.1,5,,,,
CCCCCCc1c(O)cc(CCCCC)cc1O [RESORSTATIN],,7,50,50,,,,50,6,50,50
CN[C@@H]1[C@H](O[C@H]2[C@H](O[C@H]3[C@H](O)[C@@H](O)[C@H](N=C(N)N)[C@@H](O)[C@@H]3N=C(N)N)O[C@@H](C)[C@]2(O)C=O)O[C@@H](CO)[C@H](O)[C@H]1O [STREPTOMYCIN],,10,,,,,,,,,

# Further lines, with some results ahead:
MIC [1] [µg/mL],MIC [2] [µg/mL],MIC [3] [µg/mL],MIC [4] [µg/mL],MIC [5] [µg/mL],MIC [6] [µg/mL],MIC [7] [µg/mL],MIC [8] [µg/mL],MIC [9] [µg/mL],MIC [10] [µg/mL],SMILES,MIC [11] [µg/mL]
100,100,,,,,,,,,CCCCCCC1=C(O)C(=O)C(CCCCC)=CC1=O,
50,3,,50,10,,50,10,2,50,CCCCCCc1c(O)cc(CCC)cc1O,
